Source: PubChem (The Scripps Research Institute Molecular Screening Center)
IMP-1 inhibitor = inhibitors of Pseudomonas aeruginosa IMP-1 metallo-beta-lactamase; hit rate 0.45% among 290,000; purified IMP-1, nitrocefin hydrolysis, epi-absorbance fluorescence; inhibition, % at 5.6 µM;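 active means inhibition above the mean plus 3 SD of all compounds in the same screening run, cut at about 4.5% in these data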
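system = purified recombinant IMP-1 beta-lactamase | amount = 0.2 nM IMP-1, as dispensed | medium = HEPES buffer pH 7.1 with ZnSO4 and Brij 35 | times = 25 °C, 15 min preincubation, 25 min reaction | detection = plate fluorescence quenching by hydrolysis product, ex 480/em 530 nm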
VIM-2 inhibitor = blocks Pseudomonas aeruginosa VIM-2 metallo-beta-lactamase | purified VIM-2, nitrocefin hydrolysis, epi-absorbance fluorescence | inhibition, % at 5.6 µM | hit rate 0.89% among 290,000 | AID 1527;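 active means inhibition above the mean of all tested compounds plus 3 SD, cutoff set per screening run, cut at about 7.5% in these data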;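 further: red hydrolysis product quenches plate fluorescence so inhibitors raise well fluorescence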
PAFAH1B2 inh = blocks human PAF acetylhydrolase 1b catalytic subunit 2 | P68402 | recombinant PAFAH1B2, FP-rhodamine activity probe, fluorescence polarization | inhibition, % at 3.39 µM | hit rate 1.2% among 340,000 | AID 492953;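 active means inhibition above the mean of all tested compounds plus 3 SD, cut at about 24% in these data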
Target sequence (P68402 whole entry, looked up): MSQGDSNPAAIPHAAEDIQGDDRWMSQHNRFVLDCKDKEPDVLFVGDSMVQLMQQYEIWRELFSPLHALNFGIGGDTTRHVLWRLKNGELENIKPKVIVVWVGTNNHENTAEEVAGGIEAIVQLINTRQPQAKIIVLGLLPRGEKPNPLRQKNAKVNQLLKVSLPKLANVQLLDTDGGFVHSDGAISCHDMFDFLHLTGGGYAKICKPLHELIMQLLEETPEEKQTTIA
pPAFAH inh = pPAFAH (human) enzyme inhibition | recombinant pPAFAH, FP-rhodamine probe fluorescence polarization | inhibition, % at 3.39 µM | hit rate 1.5% among 330,000;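 active means inhibition above the mean inhibition across the screen plus 3 SD, cut at about 25% in these data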;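 further: inhibitors block binding of the rhodamine activity-based probe so polarization drops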
Target sequence (Q13093 whole entry, looked up): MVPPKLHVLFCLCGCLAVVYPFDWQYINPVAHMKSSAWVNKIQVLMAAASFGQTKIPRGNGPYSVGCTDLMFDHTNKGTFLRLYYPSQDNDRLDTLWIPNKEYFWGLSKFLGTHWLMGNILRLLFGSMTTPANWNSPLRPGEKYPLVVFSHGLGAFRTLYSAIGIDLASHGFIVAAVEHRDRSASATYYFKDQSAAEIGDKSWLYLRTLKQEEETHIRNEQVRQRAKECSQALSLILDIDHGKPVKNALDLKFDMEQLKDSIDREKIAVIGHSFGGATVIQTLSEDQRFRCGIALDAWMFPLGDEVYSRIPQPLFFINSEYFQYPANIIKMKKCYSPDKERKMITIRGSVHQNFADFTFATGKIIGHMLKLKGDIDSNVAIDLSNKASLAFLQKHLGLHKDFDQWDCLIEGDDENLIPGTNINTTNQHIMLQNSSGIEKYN
PAFAH1B3 inh = PAFAH1B3 (human) inhibition; recombinant PAFAH1B3, FP-rhodamine probe, fluorescence polarization; inhibition, % at 3.39 µM; hit rate 0.28% among 340,000; AID 492972;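 active means inhibition above the screen-wide average of all tested compounds plus 3 SD, cut at about 25% in these data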
PAFAH2 inh = PAFAH2 (human) inhibition; recombinant PAFAH2, FP-rhodamine activity probe, fluorescence polarization; inhibition, % at 3.39 µM; AID 492956; hit rate 0.99% among 340,000;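 active means inhibition above the mean over all tested compounds plus 3 SD, cut at about 30% in these data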;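 further: inhibitors block probe labeling of enzyme so polarization drops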
PAFAH2 confirm = confirmation of human PAFAH2 inhibitors | shares compounds with PAFAH2 inh | recombinant PAFAH2, FP-rhodamine activity probe, fluorescence polarization | inhibition, % at 3.39 µM | hit rate 65% among 2,300 | AID 493030;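 active means mean inhibition over three repeats above a set limit taken from the earlier primary screen, cut at about 30% in these data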;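 further: inhibitor blocks binding of rhodamine activity probe so polarization falls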
Each line names hits and unclear results; the compound was inactive in the other large screens (follow-up assays come after a bar, where shown). Only some compounds are listed: those with a hit (about 3.6% of all), similar ones and a draw of the others.

CN(C(=O)c1ccccc1-c1ncc[nH]1)C1CCCN(Cc2ccccc2F)C1 (configuration not stated)	none
Cc1ccc(CCNC(=O)c2cc(-c3ccncc3)nc3ccc(S(=O)(=O)N4CCOCC4)cc23)cc1	none
O=C(c1cccc(Cl)c1)N1CCCC(C(=O)N2CCN(c3ccccc3)CC2)C1 (configuration not stated)	none
Cc1cc(=O)nc2c3ccccc3n(CC(=O)NCCC3=CCCCC3)n12	none
COc1cc(/C=C/C(=O)OCC(=O)NCCC2=CCCCC2)ccc1O	PAFAH2 inh 57 | PAFAH2 confirm 63
CCc1ccccc1NC(=O)CCS(=O)(=O)c1ccc(C)cc1	none
CC1CCc2c(sc3ncnc(SC(C)C(=O)NCC4CCCO4)c23)C1 (configuration not stated)	none (no result: IMP-1 inhibitor, VIM-2 inhibitor)
COc1cc(C)ccc1OCc1cc(C(=O)N2CCN(C3CCCCC3)CC2)no1	none
CC(NC(=O)C1CCN(C(=O)c2cccs2)CC1)c1ccc(S(N)(=O)=O)cc1 (configuration not stated)	none (no result: IMP-1 inhibitor, VIM-2 inhibitor)
COc1ccc(-c2nc3ccccc3s2)cc1NC(C)=O	PAFAH2 inh 41 | PAFAH2 confirm inactive
O=C(OCCOc1ccccc1F)c1cccc(S(=O)(=O)N2CCOCC2)c1	PAFAH2 inh 30 (no result: IMP-1 inhibitor, VIM-2 inhibitor) | PAFAH2 confirm inactive
CCCCNC(=O)COC(=O)c1ccc(N(C)C)cc1	PAFAH2 inh 76.2 | PAFAH2 confirm 76.3
CC(C)(C)OC(=O)N1CCN(c2ccc(NC(=O)c3ccco3)cc2)CC1	none (no result: pPAFAH inh)
C[C@H](NC(=O)c1ccco1)C(=O)NCc1cccs1	none (no result: IMP-1 inhibitor, VIM-2 inhibitor)
CCN(CC)S(=O)(=O)c1cccc(NC(=O)COC(=O)C2CC3C=CC2C3)c1 (configuration not stated)	PAFAH2 inh 38 | PAFAH2 confirm inactive
CCOC(=O)C1CCCN(S(=O)(=O)c2ccc3c4c2CC(=O)N4CC(C)S3)C1 (configuration not stated)	PAFAH2 inh 34.7 | PAFAH2 confirm inactive
COc1ccc(C(=O)OCC(=O)N2CCc3ccccc3C2)cc1OC	PAFAH2 inh 53 (no result: IMP-1 inhibitor, VIM-2 inhibitor) | PAFAH2 confirm 45
COC(=O)C1=C(Nc2ccccc2NC(=O)c2ccccc2C(=O)O)CSC1	none
O=[N+]([O-])c1cc(S(=O)(=O)NCCN2CCOCC2)ccc1Cl	none
CC(NC(=O)COC(=O)CC(c1ccccc1)c1ccccc1)c1ccccc1 (configuration not stated)	PAFAH2 inh 59 | PAFAH2 confirm 47
O=C(Cn1c(=O)cnc2ccccc21)N1CCN(S(=O)(=O)c2cccc([N+](=O)[O-])c2)CC1	none (no result: IMP-1 inhibitor, VIM-2 inhibitor)
CN(CC(=O)Nc1ccc2c(c1)OCO2)S(=O)(=O)c1cccs1	none
CCOc1ncccc1C(=O)OCC(=O)NCc1cccs1	PAFAH2 inh 40 (no result: IMP-1 inhibitor, VIM-2 inhibitor) | PAFAH2 confirm inactive
Oc1ccc(Cl)cc1CNc1ccc(Br)cn1	none
COc1ccc(C(=O)OCC(=O)NC(=O)NC2CCCC2)cc1OC	PAFAH2 inh 30 (no result: IMP-1 inhibitor, VIM-2 inhibitor) | PAFAH2 confirm inactive
CCN(CC)c1ccc2nc3c4ccccc4c(=O)cc-3oc2c1	none (no result: PAFAH1B2 inh, pPAFAH inh, PAFAH1B3 inh, PAFAH2 inh)
COc1ccccc1NC(=O)NNC(=O)c1ccc2ccccc2c1O	none (no result: pPAFAH inh)
COc1cc(/C=C/C(=O)OCC(=O)NCCC2=CCCCC2)cc(OC)c1OC	PAFAH2 inh 33 (no result: IMP-1 inhibitor, VIM-2 inhibitor) | PAFAH2 confirm inactive
COc1ccccc1NS(=O)(=O)c1ccc(O)c(C(=O)OCC(=O)c2ccc(Cl)cc2Cl)c1	PAFAH2 inh 38 | PAFAH2 confirm inactive
O=C(COC(=O)c1cccnc1Cl)Nc1cccc(S(=O)(=O)N2CCOCC2)c1	none (no result: IMP-1 inhibitor, VIM-2 inhibitor)
CC(=O)c1cccc(NC(=O)COC(=O)c2cccc(N3C(=O)c4ccccc4C3=O)c2)c1	PAFAH2 inh 51.7 | PAFAH2 confirm 46.1
CCN(c1ccccc1)S(=O)(=O)c1ccc(Oc2ccccc2)c(N)c1	none (no result: IMP-1 inhibitor, VIM-2 inhibitor, pPAFAH inh)
CCCCCCCOC(=O)c1ccc(OC(=O)c2cccnc2)cc1	PAFAH2 inh 47.2 | PAFAH2 confirm 31.9
CC(C)Oc1cccc(C(=O)C2CCCN(Cc3cnn(C(C)C)c3)C2)c1 (configuration not stated)	none
CNC(=S)N/N=C/c1c(C)c(C(=O)c2ccc(F)cc2)n2ccccc12	none
CCOC(=O)C1C(=O)N(C(=O)c2ccc(OC)cc2)CC1c1ccccc1 (configuration not stated)	PAFAH2 inh 95 | PAFAH2 confirm 75
O=C(CCCn1c(SCC(=O)c2ccc(O)c(O)c2)nc2ccccc2c1=O)NCC1CCCO1 (configuration not stated)	pPAFAH inh 34, PAFAH2 inh 35 | PAFAH2 confirm inactive
CSc1ncccc1C(=O)OCC(=O)NC12CC3CC(CC(C3)C1)C2	PAFAH2 inh 72 (no result: IMP-1 inhibitor, VIM-2 inhibitor) | PAFAH2 confirm 72
Cc1c(Cl)cccc1N=C1SCCN1C(=O)CN1C(=O)NC2(CCCC2)C1=O	PAFAH2 inh 30 (no result: IMP-1 inhibitor, VIM-2 inhibitor) | PAFAH2 confirm inactive
O=C(NCCCO)c1cc2c([nH]c3ccccc32)c(-c2ccccc2)n1	none (no result: pPAFAH inh)
CCCCNc1c(-c2ccc(OC)c(Sc3ccc(OC)cc3)c2)nc2cnccn12	none (no result: IMP-1 inhibitor, VIM-2 inhibitor)
CCOC(=O)N1CCN(C(=O)c2cc3c(=O)n4ccccc4nc3s2)CC1	none
CC(=O)Nc1ccc(NC(=O)CC(C)n2ccnc2)cc1 (configuration not stated)	PAFAH2 inh active | PAFAH2 confirm inactive
Cc1ccc(S(=O)(=O)N(C)C)cc1NC(=O)COC(=O)CC1CCCC1	PAFAH2 inh 32 (no result: IMP-1 inhibitor, VIM-2 inhibitor) | PAFAH2 confirm inactive
O=C(O)c1ccc(NS(=O)(=O)Cc2ccc(Cl)c(Cl)c2)cc1	none (no result: IMP-1 inhibitor, VIM-2 inhibitor, pPAFAH inh)
Cc1ccsc1C(=O)OCc1nnc(-c2ccccc2)o1	PAFAH2 inh 51 (no result: IMP-1 inhibitor, VIM-2 inhibitor) | PAFAH2 confirm inactive
CN(C)c1ccc(/C=N\Nc2ccccn2)cc1	none
O=C(/C=C/c1ccc(OC(F)F)cc1)OCC(=O)N1CCC(c2ccccc2)=N1	none (no result: IMP-1 inhibitor, VIM-2 inhibitor)
CC(C)Cc1nnc(NC(=O)C23CC4CC(CC(C4)C2)C3)s1	none
NS(=O)(=O)c1ccc(NS(=O)(=O)c2cccs2)cc1	none
CCOC(=O)c1c(CC(C)C)csc1/N=C/C1C(=O)CCCC1=O	PAFAH2 inh 33.4 | PAFAH2 confirm inactive
COC(=O)c1cc(C(=O)c2cc(Br)ccc2O)coc1=N	PAFAH2 inh 30.9 | PAFAH2 confirm inactive
CCN1C(=O)[C@@H]2[C@@H](c3ccc(-c4ccc(F)cc4)cc3)N3CCCC[C@@]3(C(=O)OC)[C@@H]2C1=O	none (no result: IMP-1 inhibitor, VIM-2 inhibitor)
Cc1ccc(-n2c(-c3cccc(C)c3)n[nH]c2=S)cc1	none
CC(C)C(=O)NC(=O)COC(=O)/C=C/c1cccs1	PAFAH2 inh 53 | PAFAH2 confirm 42
CCC(C)C(NC(=O)C1CCC(=O)N1C(=O)OCc1ccccc1)C(=O)NC(Cc1ccccc1)C(N)=O (configuration not stated)	PAFAH2 inh 77.7 | PAFAH2 confirm 64.3
